Data on 14 compounds can be found in ChEMBL document CHEMBL1151891, “Synthesis and anticancer activities of novel 3,5-disubstituted-1,2,4-oxadiazoles” (Bioorg Med Chem Lett, 2009).

Common to all, as to type: functional, cell-based
Experiment [1] relates to DU-145. Put plainly: Anticancer activity against human DU145 cells after 24 hrs by MTT assay. Conditions: DU-145, 24 h. The method, boiled down:
(§1)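 Cells maintained in RPMI-1640 with 10% heat-inactivated FBS and 1% penicillin/streptomycin. Seeded at 4.0 × 10³ cells/well for 12 h, then exposed to compounds over a 10 nM–1 mM range for 24 h. MTT added to 0.5 mg/ml final for 30 min. Cells washed twice in PBS and lysed in DMSO. Absorbance read at 570 nm; IC50 reported.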

For experiment [2], the system named is LNCaP. Put plainly: Anticancer activity against human LNCAP cells after 24 hrs by MTT assay. The method, boiled down:
as §1
A general note: Tetrazolium dyes change colour on reduction, which living cells bring about.

In experiment [3] the test system is MCF7. Nature of the experiment: Anticancer activity against human MCF7 cells after 24 hrs by MTT assay. Conditions: MCF7, 24 h. Put shortly: as §1
Experiment [4] can be described thus: Anticancer activity against human MDA231 cells after 24 hrs by MTT assay. Conditions: MDA-MB-231, 24 h. The method, boiled down:
as §1

Experiment [5] has as its system HCT-116. Put plainly: Anticancer activity against human HCT116 cells after 24 hrs by MTT assay. Conditions: HCT-116, 24 h. Put shortly: as §1
The test system of experiment [6] is MIA PaCa-2. Nature of the experiment: Anticancer activity against human MIAPaCa2 cells after 24 hrs by MTT assay. The settings on record: MIA PaCa-2, 24 h. Put shortly:
as §1

Experiment [7] relates to PC-3. Nature of the experiment: Anticancer activity against human PC3 cells after 24 hrs by MTT assay. Conditions: PC-3, 24 h. Put shortly: as §1

Structures are written as SMILES.

Broadly, the IC50 is the midpoint of a concentration-inhibition curve. High values mean lower potency, low ones higher potency. For the compound `Fc1ccc(-c2nc(-c3ccccc3)no2)cc1`, the IC50 in experiment [1] was more than 1000 µM; in experiment [2], 23.7 µM; in experiment [3], more than 1000 µM; in experiment [4] it was more than 1000 µM; in experiment [5] it was more than 1000 µM; in experiment [6] it was more than 1000 µM. In experiment [7], this compound showed an IC50 of more than 1000 µM.
Regarding `COc1ccc(-c2noc(-c3ccc(F)cc3)n2)cc1O`, the IC50 in experiment [1] was more than 1000 µM; in experiment [2] it was more than 1000 µM; in experiment [3], more than 1000 µM; in experiment [4], more than 1000 µM; in experiment [5], more than 1000 µM; in experiment [6], 351 µM. The compound further showed an IC50 in experiment [7] of more than 1000 µM.
Regarding `COc1ccc(-c2noc(C3CCCN3)n2)cc1OC1CCCC1` (stereo not drawn), the IC50 in experiment [1] was 242 µM; in experiment [2] it was 0.043 µM; in experiment [3], more than 1000 µM; in experiment [4] it was 212 µM; in experiment [5], 185 µM; in experiment [6], 19.5 µM. The compound also gave an IC50 in experiment [7] of more than 1000 µM.
On to `COc1ccc(-c2noc(-c3ccc(F)cc3)n2)cc1OC1CCCC1`, for which the IC50 in experiment [1] is 20.7 µM; in experiment [2], 87.9 µM; in experiment [3] it was 3.88 µM; in experiment [4], 55.5 µM; in experiment [5], 210 µM; in experiment [6], 6.09 µM. The compound further came in with an IC50 in experiment [7] of more than 1000 µM.
In the case of `COc1ccc(-c2noc(-c3ccncc3)n2)cc1OC1CCCC1`, the IC50 in experiment [1] is more than 1000 µM; in experiment [2], more than 1000 µM; in experiment [3] it was more than 1000 µM; in experiment [4], 240 µM; in experiment [5], more than 1000 µM; in experiment [6], 9.33 µM. In addition, the IC50 in experiment [7] was more than 1000 µM.
Consider `COc1ccc(-c2noc(CC(C)=O)n2)cc1OC1CCCC1`, for which the IC50 in experiment [1] came out at 302 µM; in experiment [2], 28.3 µM; in experiment [3], 174 µM; in experiment [4], 53.3 µM; in experiment [5] it was 185 µM; in experiment [6] it was 3.01 µM. Also, the IC50 in experiment [7] is more than 1000 µM.
As to `COc1ccc(-c2noc(C3CCNCC3)n2)cc1OC1CCCC1`, the IC50 in experiment [1] was 0.057 µM; in experiment [2], 0.01 µM; in experiment [3], 3.88 µM; in experiment [4], 0.37 µM; in experiment [5], 1.54 µM; in experiment [6], 0.54 µM. The IC50 in experiment [7] was more than 1000 µM.
Take `COc1ccc(-c2noc(Cc3c[nH]c4ccccc34)n2)cc1OC1CCCC1`: the IC50 in experiment [1] was more than 1000 µM; in experiment [2] it was more than 1000 µM; in experiment [3] it was more than 1000 µM; in experiment [4], more than 1000 µM; in experiment [5] it was more than 1000 µM; in experiment [6], 9.56 µM. Moreover, in experiment [7], the IC50 is more than 1000 µM.
Consider `c1ccc(-c2noc(-c3ccncc3)n2)cc1`, for which the IC50 in experiment [1] was 657 µM; in experiment [2], 710 µM; in experiment [3] it was more than 1000 µM; in experiment [4], more than 1000 µM; in experiment [5], more than 1000 µM; in experiment [6] it was 497 µM. Further, in experiment [7], the IC50 was more than 1000 µM.
`COc1ccc(-c2noc(-c3ccccc3)n2)cc1OC1CCCC1`: the 50% inhibitory concentration (IC50) in experiment [1], in experiment [2], in experiment [3], in experiment [4], in experiment [5] and in experiment [6] was more than 1000 µM throughout. The compound also displayed an IC50 in experiment [7] of more than 1000 µM.
For `COc1ccc(-c2noc(-c3ccc(Cl)cc3)n2)cc1OC1CCCC1`, the IC50 in experiment [1] is 122 µM; in experiment [2], 20.8 µM; in experiment [3] it was 174 µM; in experiment [4], 396 µM; in experiment [5] it was more than 1000 µM; in experiment [6] it was 0.74 µM. Moreover, in experiment [7], the IC50 was more than 1000 µM.
For `COc1ccc(-c2noc(-c3cccnc3)n2)cc1OC1CCCC1`, the IC50 in experiment [1], in experiment [2], in experiment [3], in experiment [4], in experiment [5] and in experiment [6] was more than 1000 µM throughout. Further, the IC50 in experiment [7] was more than 1000 µM.
For the compound `COc1cc(-c2noc(-c3ccncc3)n2)ccc1OCc1ccccc1`, the IC50 in experiment [1], in experiment [2], in experiment [3], in experiment [4], in experiment [5] and in experiment [6] was more than 1000 µM in each case. The IC50 in experiment [7] was more than 1000 µM.
In the case of `COc1ccc(-c2noc(-c3ccc(O)cc3)n2)cc1OC1CCCC1`, the IC50 in experiment [1] turned out to be 0.78 µM; in experiment [2], 0.86 µM; in experiment [3], 0.39 µM; in experiment [4], 0.31 µM; in experiment [5], 0.27 µM; in experiment [6] it was 0.48 µM. The compound also registered an IC50 in experiment [7] of 162 µM.
